Data reported in paper PMC2762272 (Bioorganic & medicinal chemistry, 2009).
Values belong to the compound of their own block, whether it stands above or below them.

Legend:
[1] = system: murine leukemia (L1210) cells; assay: Cell growth inhibitory activity, L1210; type: cell-based; conditions: Mus musculus, L1210, 48 h, read-out: IC50 L1210
Method in brief: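 Murine leukemia cells at 300,000-500,000 cells/mL were mixed 1:1 with dilutions of test compound and incubated at 37 °C for two days. Cell number was counted with a Coulter counter. IC50 is the concentration inhibiting proliferation by 50%, taken from dose–response curves as mean ± SE of at least three independent experiments.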

[2] = system: murine mammary carcinoma (FM3A) cells; assay: Cell growth inhibitory activity, FM3A; type: cell-based; conditions: Mus musculus, 48 h, read-out: IC50 FM3A/0
[3] = system: L1210, FM3A, Molt/4, CEM and HeLa cells; assay: Cell growth inhibitory activity, panel of cell lines; type: cell-based, murine and human; conditions: for IC50: read-out: IC50 values, range over the cell lines
Method in brief: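 Murine L1210 leukemia and FM3A mammary carcinoma cells, and human Molt 4, CEM (T-lymphocyte) and HeLa (cervix carcinoma) cells. Cells were suspended at 300,000–500,000 cells/mL and mixed 1:1 with serial dilutions of test compound. Incubated 2 days at 37 °C, then cell number counted with a Coulter counter. IC50 (50% inhibition of proliferation) was taken from dose–response curves as mean ± SE of ≥3 independent experiments.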

[4] = system: human T-lymphocyte Molt4/C8 cells; assay: Cell growth inhibitory activity, Molt/4; type: cell-based; conditions: Molt4/C8, 48 h, read-out: IC50 Molt4/C8
[5] = system: K562 (human chronic myelogenous leukemia) cells; assay: Flow cytometric analysis of cell cycle distribution; type: cell-based; conditions: 24 h, compound at concentration inhibiting 100% cell growth
[6] = system: human cervix carcinoma (HeLa) cells; assay: Cell growth inhibitory activity, HeLa; type: cell-based
[7] = system: bovine brain tubulin; assay: Inhibition of tubulin polymerization; type: biochemical
[8] = system: K562 (human chronic myelogenous leukemia) cells; assay: Concentration inhibiting 100% cell growth of K562 cells; type: cell-based

Compound: COc1ccc(/C=C\c2cc(OC)c(OC)c(OC)c2)cc1O [CA4, combretastatin A-4]
- IC50 [1]: 2.8 ± 1.1 nM

- IC50 [1]: 430 ± 40 nM
- IC50 [2]: 280 ± 160 nM
- IC50 [3]: 87 to 430 nM
Compound: COc1ccc2c(N)c(C(=O)c3cc(OC)c(OC)c(OC)c3)oc2c1 [Compound 3a]

- IC50 [1]: 65 ± 5 nM
- IC50 [2]: 59 ± 5 nM
- IC50 [3]: 48 to 78 nM
Compound: COc1ccc2c(N(C)C)c(C(=O)c3cc(OC)c(OC)c(OC)c3)oc2c1 [Compound 3b]

- IC50 [4]: > 10000 nM
Compound: COc1ccc2cc(C(OC)c3cc(OC)c(OC)c(OC)c3)oc2c1 (stereo not shown) [Compound 4aa, 6-methoxy-2-(methoxy(3,4,5-trimethoxyphenyl)methyl)benzofuran]

- IC50 [4]: > 10000 nM
Compound: COc1ccc2c3c(oc2c1)C(=O)c1cc(OC)c(OC)c(OC)c1-3 [Compound 4ac, 3,8,9,10-tetramethoxy-6H-benzo[b]indeno[1,2-d]furan-6-one]
- antiproliferative activity (in words) ([3]; five cell lines): completely inactive

Compound: COc1cc(C(=O)c2cc3c(OC)cccc3o2)cc(OC)c1OC [Compound 4b, (4-Methoxybenzofuran-2-yl)(3,4,5-trimethoxyphenyl)methanone]
- sub-G0–G1 peak (apoptotic peak, A) [5]: 20–44%

Compound: COc1ccc2cc(C(=O)c3cc(OC)c(OC)c(OC)c3)oc2c1 [Compound 4d, (6-Methoxybenzofuran-2-yl)(3,4,5-trimethoxyphenyl)methanone]
- IC50 [3]: 59 to 110 nM

Compound: COc1cc(C(=O)c2cc3cc(Cl)ccc3o2)cc(OC)c1OC [Compound 4g, (5-Chlorobenzofuran-2-yl)(3,4,5-trimethoxyphenyl)methanone]
- IC50 [4]: > 10000 nM

- IC50 [4]: > 10000 nM
Compound: COc1cc(C(=O)c2cc3cc(Br)ccc3o2)cc(OC)c1OC [Compound 4h, (5-Bromobenzofuran-2-yl)(3,4,5-trimethoxyphenyl)methanone]

- IC50 [4]: > 10000 nM
Compound: COc1cc(C(=O)c2cc3ccc(OC)c(O)c3o2)cc(OC)c1OC [Compound 4i, (7-Hydroxy-6-methoxybenzofuran-2-yl)(3,4,5-trimethoxyphenyl)methanone]

Compound: COc1cc(C(=O)c2cc3cc(OC)c(OC)c(OC)c3o2)cc(OC)c1OC [Compound 4k, (5,6,7-Trimethoxybenzofuran-2-yl)(3,4,5-trimethoxyphenyl)methanone]
- IC50 [4]: > 10000 nM

- IC50 [4]: > 10000 nM
Compound: COc1cc(C(=O)c2cc3cc(O)ccc3o2)cc(OC)c1OC [Compound 4l, (5-Hydroxybenzofuran-2-yl)(3,4,5-trimethoxyphenyl)-methanone]

- IC50 [4]: > 10000 nM
Compound: COc1cc(C(=O)c2cc3ccc(O)cc3o2)cc(OC)c1OC [Compound 4m, (6-Hydroxybenzofuran-2-yl)(3,4,5-trimethoxyphenyl)-methanone]

- IC50 [4]: > 10000 nM
Compound: COc1cc(C(=O)c2cc3cccc(O)c3o2)cc(OC)c1OC [Compound 4n, (7-Hydroxybenzofuran-2-yl)(3,4,5-trimethoxyphenyl)-methanone]

Compound: COc1cc(C(=O)c2oc3cccc(OC)c3c2C)cc(OC)c1OC [Compound 4p, (4-Methoxy-3-methylbenzofuran-2-yl)(3,4,5-trimethoxyphenyl)methanone]
- effect on cell cycle distribution [5]: accumulate in late S phase
- sub-G0–G1 peak (apoptotic peak, A) [5]: 20–44%

- IC50 [3]: 3 to 27 nM
Compound: COc1ccc2c(C)c(C(=O)c3cc(OC)c(OC)c(OC)c3)oc2c1 [Compound 4r, (6-Methoxy-3-methylbenzofuran-2-yl)(3,4,5-trimethoxyphenyl)methanone]

- IC50 [3]: 1.2 to 6.3 nM
Compound: CCOc1ccc2c(C)c(C(=O)c3cc(OC)c(OC)c(OC)c3)oc2c1 [Compound 4t, (6-Ethoxy-3-methylbenzofuran-2-yl)(3,4,5-trimethoxyphenyl)methanone]
- fold increase of activity relative to 4r [6]: 2 fold
- fold increase of activity relative to 4r ([3]; L1210, FM3A, Molt/4 and CEM cells): 10 fold

Compound: COc1cc(C(=O)c2oc3cc(F)ccc3c2C)cc(OC)c1OC [Compound 4u, (6-Fluoro-3-methylbenzofuran-2-yl)(3,4,5-trimethoxyphenyl)methanone]
- antitubulin polymerization activity (in words) [7]: weak antitubulin polymerization activity
- concentration able to inhibit 100% cell growth after 24 h [8]: 1.62 µM
- effect on cell cycle distribution [5]: accumulate in late S phase
- sub-G0–G1 peak (apoptotic peak, A) [5]: 20–44%

Compound: COc1cc(C(=O)c2oc3ccc(O)cc3c2C)cc(OC)c1OC [Compound 4w, (5-Hydroxy-3-methylbenzofuran-2-yl)(3,4,5-trimethoxyphenyl)methanone]
- sub-G0–G1 peak (apoptotic peak, A) [5]: 20–44%

- IC50 [4]: 100 ± 10 nM
Compound: COc1ccc2cc(C(=S)c3cc(OC)c(OC)c(OC)c3)oc2c1 [Compound 4y, (6-methoxybenzofuran-2-yl)(3,4,5-trimethoxyphenyl)methanethione]
